What was measured:
Chlamydia trachomatis [1] = assay: Antimicrobial activity against Chlamydia trachomatis serovar LGV-L2 infected in human HeLa cells assessed as concentration require to reduce relative inclusion forming units by 95% after 48 hrs; assay type: functional
Summary of the method: (§1)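 HeLa cells infected with LGV-L2 at MOI 0.1-0.5; compounds added at 1 hpi, tested at 2.5 µM then 5 or 10 µM or 1, 0.5, 0.25, 0.1 µM; after ~48 h, osmotic lysis, SPG restored, 10-fold dilutions reinfect fresh HeLa; IFUs counted by automated imaging versus DMSO; Reinfect95 = lowest concentration consistently giving 95% IFU reduction; ≥2 experiments in triplicate.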

[2] = Cytotoxicity against human HeLa cells assessed as cell viability at 10 uM after 48 hrs by resazurin assay relative to control; assay type: cell-based; settings: read-out: Activity
Summary of the method: (§2)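 Uninfected HeLa seeded in RPMI, next day switched to colorless DMEM with 10% FBS, 2 mM glutamine; compounds added in triplicate, 48 h at 37 °C; resazurin added, 3 h at 37 °C dark; fluorescence ex 535/em 595 nm; cell-free wells with compound check direct resazurin reduction; mean of three experiments in triplicate, SD over nine replicates.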

Chlamydia trachomatis [3] = assay: Antimicrobial activity against Chlamydia trachomatis serovar LGV-L2 infected in human HeLa cells assessed as decrease in relative inclusion forming units measured 44 to 48 hrs post infection by DAPI staining-based assay; assay type: functional, organism-based
Summary of the method: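 HeLa229 cells infected with serovar LGV-L2 at MOI 0.3; compounds in DMSO added at 1 hpi as 8-step halving dilutions from 2 to 0.0156 µM; after 44-48 h, osmotic lysis with cold water, SPG restored, lysate 10-fold serially diluted onto fresh HeLa; after 44-48 h, methanol-fixed, anti-Chlamydia/FITC stained, IFUs counted by automated scanner relative to DMSO; EC50 by nonlinear regression, ≥3 independent experiments.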

[4] = Cytotoxicity against human HeLa cells assessed as cell viability at 25 uM after 48 hrs by resazurin assay relative to control; assay type: cell-based; settings: read-out: Activity; summary of the method: as §2
[5] = 1-octanol-potassium phosphate buffer partition co-efficient, log P of the compound incubated overnight by shake-flask method; assay type: physicochemical
Summary of the method: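 Miniaturized shake-flask: 1-octanol pre-saturated with 0.1 M potassium phosphate pH 7.4 and buffer pre-saturated with octanol mixed 1:3 and 1:6; compound added from 10 mM DMSO stock; rotated overnight at rt, centrifuged 3500 rpm 30 min; each phase diluted in 60% acetonitrile with warfarin internal standard, quantified by UHPLC-MS/MS against 1-1000 nM external curve; ketoconazole control.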

Chlamydia trachomatis [6] = assay: Antimicrobial activity against Chlamydia trachomatis serovar LGV-L2 infected in human HeLa cells at 10 uM measured 44 hrs post infection relative to control; assay type: functional
Chlamydia trachomatis [7] = assay: Antimicrobial activity against Chlamydia trachomatis serovar LGV-L2 infected in human HeLa cells measured 44 to 48 hrs post infection by DAPI staining-based assay; assay type: functional, organism-based
Chlamydia trachomatis [8] = assay: Antimicrobial activity against Chlamydia trachomatis serovar D infected in human HeLa cells at 10 uM measured 44 hrs post infection relative to control; assay type: functional
Chlamydia trachomatis [9] = assay: Antimicrobial activity against Chlamydia trachomatis serovar A infected in human HeLa cells at 10 uM measured 44 hrs post infection relative to control; assay type: functional
Chlamydia trachomatis [10] = assay: Drug uptake in Chlamydia trachomatis serovar LGV-L2 inclusion infected in human HeLa cells at 1 uM after 48 hrs by laser confocal microscopy; assay type: ADME, organism-based
Summary of the method: (§3)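 HeLa on coverslips infected with LGV-L2 at MOI 0.5 in HBSS; after 60 min, fresh medium with fluorescent compound or BODIPY control (1 µM) added, left to 48 hpi; PBS-washed, 4% paraformaldehyde fixed, Triton-permeabilized, BSA-blocked, anti-MOMP/rhodamine stained; confocal imaging, 60× oil, Z-stack projections; ≥2 independent experiments.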

Chlamydia trachomatis [11] = assay: Drug uptake in Chlamydia trachomatis serovar LGV-L2 inclusion infected in human HeLa cells at 1 uM coadministered with 8-Cyclopropyl-7-(naphthalen 1-ylmethyl)-5-oxo-N-(3-methylphenyl)-2,3-dihydro-5H-[1,3]thiazolo[3,2-a]pyridine-3-carboxamide after 48 hrs by laser confocal microscopy; assay type: ADME, organism-based
Summary of the method: (§4)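 Infected HeLa (LGV-L2, MOI 0.5) given 1 µM fluorescent analogue alone or with equimolar competitor, added together directly after infection and kept to end; fixed, anti-MOMP stained, confocal imaged with identical settings; fluorescence per inclusion divided by inclusion area in >40 inclusions; two-tailed t-test; ≥2 independent experiments.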

Chlamydia trachomatis [12] = assay: Antimicrobial activity against Chlamydia trachomatis serovar LGV-L2 infected in human HeLa cells at 2.5 uM after 48 hrs; assay type: functional; summary of the method: as §1
Chlamydia trachomatis [13] = assay: Drug uptake in Chlamydia trachomatis serovar LGV-L2 inclusion infected in human HeLa cells at 1 uM coadministered with 6-Amino-8-cyclopropyl-7-(naphthalen-1-ylmethyl)-5-oxo-N-phenyl-2,3-dihydro-5H-[1,3]thiazolo[3,2-a]pyridine 3-carboxamide after 48 hrs by laser confocal microscopy; assay type: ADME, organism-based; summary of the method: as §4
Chlamydia trachomatis [14] = assay: Antimicrobial activity against Chlamydia trachomatis serovar D infected in human HeLa cells assessed as decrease in relative inclusion forming units measured 44 to 48 hrs post infection by DAPI staining-based assay; assay type: functional, organism-based
Escherichia coli = assay: Effect on growth of Escherichia coli MW100 at 50 uM incubated for 8 hrs measured every hour during incubation; assay type: organism-based; settings: in vivo
Summary of the method: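 E. coli MW100 overnight LB cultures at 37 °C diluted to OD600 0.05 in LB with DMSO or 50 µM compound; grown 8 h with OD600 read hourly and visual inspection; triplicate.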

[15] = Effect on growth of Lactobacillus crispatus CCUG 27076A at 50 uM after 48 hrs
Summary of the method: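 L. crispatus CCUG 27076A in MRS broth at 37 °C, 5% CO2; overnight culture diluted 1:20 and grown 48 h with 50 µM compound or 1% DMSO.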

Candida albicans = assay: Effect on growth of Candida albicans SC314 at 50 uM measured every 2 hrs by microscopy; assay type: organism-based; settings: in vivo
Summary of the method: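 C. albicans SC314 grown overnight at 30 °C, diluted to OD600 0.05, grown to OD600 0.2, then compound added at 10 and 50 µM and grown to saturation; sampled every 2 h for microscopic yeast:hyphal ratio.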

[16] = 1-octanol-potassium phosphate buffer distribution co-efficient, log D of the compound incubated overnight at pH 7.4 by shake-flask method
[17] = Dissociation constant, pKa of the compound by UV-visible spectrophotometry; assay type: physicochemical
Summary of the method: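 Spectrophotometric titration: 2–5 µL of 10 mM DMSO stock in phosphate buffer with 20-50% (wt/wt) methanol cosolvent and ISA water; titrated pH 2-12 high to low under argon at 25 ± 1 °C, UV–vis spectra by D-PAS; electrode blank-calibrated pH 1.8-12.0 each run; precipitation monitored at 500 nm.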

HeLa = assay: Drug uptake in human HeLa cells infected with Chlamydia trachomatis serovar LGV-L2 at 1 uM after 48 hrs by laser confocal microscopy; assay type: ADME, cell-based; summary of the method: as §3

O=C(Nc1ccccc1)c1csc2c(C3CC3)c(Cc3cccc4ccccc34)cc(=O)n12
Activity (Chlamydia trachomatis [1]): 2.5 µM
viability at 48 h, 10 µM [2]: 87%
EC50 (Chlamydia trachomatis [3]): 254 nM
viability at 48 h, 25 µM [4]: 73%
logP [5]: 5
fold change (FC) (Chlamydia trachomatis [6]): >=10000
EC50 (Chlamydia trachomatis [7]): 1250 nM
fold change (FC) (Chlamydia trachomatis [8]): >=10000
fold change (FC) (Chlamydia trachomatis [9]): >=10000

CC1=CC(C)=[N+]2C1=C(CCc1cc(=O)n3c(c1C1CC1)SCC3C(=O)Nc1cccc(C)c1)c1c(C)cc(C)n1[B-]2(F)F (stereo not given)
Drug uptake (Chlamydia trachomatis [10]): Active
Drug uptake (Chlamydia trachomatis [11]): Not Active
Activity (Chlamydia trachomatis [12]): >95%
Drug uptake (Chlamydia trachomatis [13]): Not Active

Nc1c(Cc2cccc3ccccc23)c(C2CC2)c2n(c1=O)C(C(=O)Nc1ccccc1)CS2 (stereo not given)
Activity (Chlamydia trachomatis [1]): 0.25 µM
viability at 48 h, 10 µM [2]: 101%
EC50 (Chlamydia trachomatis [3]): 59 nM
EC50 (Chlamydia trachomatis [14]): 58 nM
viability at 48 h, 25 µM [4]: 98%
Activity (Escherichia coli): Non-toxic
Activity [15]: Non-toxic
Activity (Candida albicans): Non-toxic
logD [16]: 4.3
pKa [17]: 2.4

CC1=CC(C)=[N+]2C1=C(C)c1c(C)cc(C)n1[B-]2(F)F
Drug uptake (Chlamydia trachomatis [10]): Not Active
Drug uptake (HeLa): Not Active

— ChEMBL document CHEMBL3792346, “Thiazolino 2-Pyridone Amide Inhibitors of Chlamydia trachomatis Infectivity” (J Med Chem, 2016)
